The target in data set [1] is Bovine serum albumin (BSA)-glucose model (Bos taurus, UniProt P02769). The experiment in a line: In vitro anti-glycation assay, BSA-glucose model. The data set is classed as biochemical. To be noted: for inhibition at 100 ppm / inhibition at 200 ppm / inhibition at 400 ppm / inhibition at 600 ppm / inhibition at 800 ppm / inhibition at 1000 ppm: read-out: % age antiglycation inhibition. The method, boiled down:
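Glycation is read by measuring the fluorescence of glycated products on a spectrofluorometer.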

Data set [2] in a line: DPPH radical scavenging assay. Conditions: for IC50: read-out: IC50 (mM ± SEM), DPPH scavenged by 50%; for percentage antioxidant potential: at tested concentrations, IC50 not calculated. In outline:
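Radical scavenging of DPPH by the test compound, with ascorbic acid as the reference.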

Another data set relates to α-amylase. Briefly: α-Amylase inhibition assay. The class given is biochemical. To be noted: for IC50: read-out: IC50 ± SEM, α-amylase inhibition.
The test system of data set [3] is glycation. To be noted: read-out: IC50, antiglycation; cited from earlier work.
The subject of data set [4] is glycation. To be noted: cited from earlier work.

The structures appear in SMILES notation. ≈ marks a conversion by molar mass, not a printed value.

Sequence of Bovine serum albumin (BSA)-glucose model (P02769 25-607): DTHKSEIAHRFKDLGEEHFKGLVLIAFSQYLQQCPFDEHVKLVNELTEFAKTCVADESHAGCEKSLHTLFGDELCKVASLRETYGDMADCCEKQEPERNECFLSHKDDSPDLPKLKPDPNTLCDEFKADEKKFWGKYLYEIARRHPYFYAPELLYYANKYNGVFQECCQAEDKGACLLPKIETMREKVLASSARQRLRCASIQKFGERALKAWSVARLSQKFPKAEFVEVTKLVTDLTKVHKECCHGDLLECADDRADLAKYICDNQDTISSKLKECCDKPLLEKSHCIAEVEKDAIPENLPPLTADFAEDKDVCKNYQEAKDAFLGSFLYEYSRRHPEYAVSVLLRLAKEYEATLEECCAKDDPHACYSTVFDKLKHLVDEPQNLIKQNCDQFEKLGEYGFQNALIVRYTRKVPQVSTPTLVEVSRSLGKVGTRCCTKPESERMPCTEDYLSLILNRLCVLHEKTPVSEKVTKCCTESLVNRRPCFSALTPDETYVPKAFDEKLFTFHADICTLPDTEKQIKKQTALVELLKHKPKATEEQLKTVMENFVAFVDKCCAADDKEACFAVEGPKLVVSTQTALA

As to `CCOc1ccccc1C=NNc1nc(-c2ccc(F)cc2)cs1` [3j, 2-(2-(2-Ethoxybenzylidene)hydrazinyl)-4-(4-fluorophenyl)thiazole], the inhibition (commonly the percentage by which the read-out fell short of the control) at 100 ppm in data set [1] is 52.3%. Also, the inhibition at 200 ppm in data set [1] was found to be 61.5%. Moreover, the inhibition at 400 ppm in data set [1] was determined as 66.5%. Further, the inhibition at 600 ppm in data set [1] came out at 70.3%. Also, the inhibition at 800 ppm in data set [1] worked out at 76.2%. Further, the inhibition at 1000 ppm in data set [1] worked out at 79.2%. Besides, the “% age antioxidant potential” value in data set [2] (3 mM) is 18.18%; in data set [2] (6 mM), 45.90%; in data set [2] (9 mM), 62.07%; in data set [2] (12 mM), 75.45%; in data set [2] (15 mM) it was 78.51%. Moreover, the figures for the IC50 (in data set [2]; at α-amylase) were 8.33 ± 0.08 mM and 8.07 ± 0.12 µM, respectively. The “% age α-amylase inhibition” value was 29.58% with α-amylase (1 μM), 42.23% in the data set with α-amylase (5 μM) and 54.03% in the data set on α-amylase (10 μM).

In the case of `Fc1ccc(-c2csc(NN=Cc3ccccc3C(F)(F)F)n2)cc1` [3k, 4-(4-Fluorophenyl)-2-(2-(2-(trifluoromethyl)benzylidene)hydrazinyl)thiazole], the inhibition at 100 ppm in data set [1] came to 87.4%. The inhibition at 200 ppm in data set [1] came out at 87.9%. In addition, the inhibition at 400 ppm in data set [1] was 88.8%. Moreover, the inhibition at 600 ppm in data set [1] amounted to 89.2%. Besides, in data set [1], the inhibition at 800 ppm was determined as 90%. Also, in data set [1], the inhibition at 1000 ppm stood at 91.6%. Further, the “% age antioxidant potential” value in data set [2] (3 mM) was determined as 0.00%; in data set [2] (6 mM), 14.08%; in data set [2] (9 mM) it was 21.05%; in data set [2] (12 mM), 30.92%; in data set [2] (15 mM), 48.28%. Further, in data set [2], the percentage antioxidant potential result was “less than 50%”. The “% age α-amylase inhibition” value with α-amylase (1 μM) came to 47.84%; in the data set on α-amylase (5 μM) it was 57.72%; in the data set on α-amylase (10 μM), 70.90%. Moreover, the IC50 (commonly the midpoint of a concentration-inhibition curve) at α-amylase is 6.03 ± 0.04 µM.

As for `COc1c(F)cccc1C=NNc1nc(-c2ccc(F)cc2)cs1` [3l, 2-(2-(3-Fluoro-2-methoxybenzylidene)hydrazinyl)-4-(4-fluorophenyl)thiazole], in data set [1], the inhibition at 100 ppm amounted to 79.9%. In data set [1], the inhibition at 200 ppm was 81.8%. Moreover, the inhibition at 400 ppm in data set [1] worked out at 83%. In data set [1], the inhibition at 600 ppm came to 84.6%. Further, the inhibition at 800 ppm in data set [1] turned out to be 86.2%. In addition, the inhibition at 1000 ppm in data set [1] was 87.1%. Also, the “% age antioxidant potential” value was 0.00% in data set [2] (3 mM); 15.62% in data set [2] (6 mM); 32.06% in data set [2] (9 mM); 46.14% in data set [2] (12 mM); 65.18% in data set [2] (15 mM). Moreover, the figures for the IC50 (in data set [2]; at α-amylase) were 12.94 ± 0.01 mM and 7 ± 0.13 µM, respectively. The “% age α-amylase inhibition” value in the data set with α-amylase (1 μM) is reported as 37.06%; in the data set on α-amylase (5 μM), 49.08%; with α-amylase (10 μM) it was 61.72%.

On to `Fc1ccc(-c2csc(NN=Cc3ccc[nH]3)n2)cc1` [3m, 2-(2-((1H-Pyrrol-2-yl)methylene)hydrazinyl)-4-(4-fluorophenyl)thiazole], for which, in data set [1], the inhibition at 100 ppm stood at 76.8%. Further, the inhibition at 200 ppm in data set [1] was found to be 78.8%. Besides, the inhibition at 400 ppm in data set [1] came out at 82.5%. The inhibition at 600 ppm in data set [1] was 84%. Moreover, the inhibition at 800 ppm in data set [1] worked out at 86.1%. Further, the inhibition at 1000 ppm in data set [1] came to 88.8%. The “% age antioxidant potential” value in data set [2] (3 mM) worked out at 0.00%; in data set [2] (6 mM) it was 0.00%; in data set [2] (9 mM) it was 0.00%; in data set [2] (12 mM), 15.13%; in data set [2] (15 mM) it was 31.05%. In data set [2], the percentage antioxidant potential result is recorded as “less than 50%”. In addition, the “% age α-amylase inhibition” value in the data set with α-amylase (1 μM) is reported as 42.76%; with α-amylase (5 μM) it was 52.79%; with α-amylase (10 μM) it was 63.94%. On α-amylase, the IC50 turned out to be 6.66 ± 0.13 µM.

`Fc1ccc(-c2csc(NN=Cc3cccs3)n2)cc1` [3n, 4-(4-Fluorophenyl)-2-(2-(thiophen-2-ylmethylene)hydrazinyl)thiazole]: in data set [1], the inhibition at 100 ppm is 79.3%. In data set [1], the inhibition at 200 ppm turned out to be 81%. Moreover, the inhibition at 400 ppm in data set [1] is 82.1%. Also, the inhibition at 600 ppm in data set [1] was 83%. Also, the inhibition at 800 ppm in data set [1] worked out at 85.8%. Moreover, the inhibition at 1000 ppm in data set [1] turned out to be 87.8%. For the same compound, the “% age antioxidant potential” value is recorded as 0.00% in data set [2] (3 mM); 12.72% in data set [2] (6 mM); 30.39% in data set [2] (9 mM); 45.47% in data set [2] (12 mM); 59.36% in data set [2] (15 mM). Besides, the IC50 in data set [2] worked out at 13.86 ± 0.04 mM; at α-amylase, 5.77 ± 0.05 µM. The “% age α-amylase inhibition” value in the data set on α-amylase (1 μM) was found to be 51.64%; with α-amylase (5 μM), 64.48%; in the data set with α-amylase (10 μM) it was 71.83%.

As for `CSc1ccccc1C=NNc1nc(-c2ccc(F)cc2)cs1` [3o, 4-(4-Fluorophenyl)-2-(2-(2-(methylthio)benzylidene)hydrazinyl)thiazole], the inhibition at 100 ppm in data set [1] stood at 83.7%. Besides, in data set [1], the inhibition at 200 ppm was determined as 84.2%. The inhibition at 400 ppm in data set [1] stood at 85.5%. In addition, in data set [1], the inhibition at 600 ppm was 86.4%. For the same compound, the inhibition at 800 ppm in data set [1] was found to be 88.2%. Moreover, the inhibition at 1000 ppm in data set [1] amounted to 89.5%. Besides, the “% age antioxidant potential” value in data set [2] (3 mM) is listed as 0.00%; in data set [2] (6 mM), 7.68%; in data set [2] (9 mM), 18.22%; in data set [2] (12 mM), 30.15%; in data set [2] (15 mM), 53.73%. Also, the IC50 is 18 ± 0.27 mM in data set [2] and 7.69 ± 0.18 µM on α-amylase. Also, the “% age α-amylase inhibition” value was 33.07% in the data set with α-amylase (1 μM), 43.03% with α-amylase (5 μM) and 57.18% with α-amylase (10 μM).

For the compound `N=C(N)NN` [amino guanidine, reference compound], in the data set on glycation [3], the IC50 is 25.5 ± 0.337 µM. Further, the “% age antiglycation inhibition” value in data set [1] (100 ppm) is on record as 85.190%; in data set [1] (200 ppm), 86.141%; in data set [1] (400 ppm), 87.143%; in data set [1] (600 ppm), 88.011%; in data set [1] (800 ppm) it was 88.866%; in data set [1] (1000 ppm) it was 89.657%. In addition, the “IC50, antiglycation” value in the data set with glycation [4] is 394 ± 1 µg/mL (≈ 5.32 mM).

Values taken from publication PMC10061536 (ACS Omega, 2023).
